According to ChEMBL document CHEMBL2034858, “An efficient one-pot synthesis, structure, antimicrobial and antioxidant investigations of some novel quinolyldibenzo[b,e][1,4]diazepinones” (2012):
In brackets after ≈: the same amount, converted by molar mass.

Experiments:
Bacillus subtilis = assay: Antibacterial activity against Bacillus subtilis MTCC 441 after 24 hrs by micro-broth dilution method; format: functional; conditions: MTCC 441, 24 h
Clostridium tetani = assay: Antibacterial activity against Clostridium tetani MTCC 449 after 24 hrs by micro-broth dilution method; format: functional; conditions: MTCC 449, 24 h
Candida albicans = assay: Antifungal activity against Candida albicans MTCC 227 after 48 hrs by micro-broth dilution method; format: functional
Streptococcus pneumoniae = assay: Antibacterial activity against Streptococcus pneumoniae MTCC 1936 after 24 hrs by micro-broth dilution method; format: functional; conditions: MTCC 1936, 24 h
Vibrio cholerae = assay: Antibacterial activity against Vibrio cholerae MTCC 3906 after 24 hrs by micro-broth dilution method; format: functional; conditions: MTCC 3906, 24 h
Aspergillus fumigatus = assay: Antifungal activity against Aspergillus fumigatus MTCC 3008 after 48 hrs by micro-broth dilution method; format: functional
Escherichia coli = assay: Antibacterial activity against Escherichia coli MTCC 443 after 24 hrs by micro-broth dilution method; format: functional; conditions: MTCC 443, 24 h
Salmonella typhi = assay: Antibacterial activity against Salmonella typhi MTCC 98 after 24 hrs by micro-broth dilution method; format: functional, Salmonella enterica subsp. enterica serovar Typhi; conditions: Salmonella enterica, MTCC 98, 24 h
[1] = test system: Mycobacterium tuberculosis; assay: Antitubercular activity against Mycobacterium tuberculosis H37Rv at 250 ug/mL; format: functional; conditions: read-out: GI
How it was run: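 M. tuberculosis H37Rv tested on conventional L.J. (Löwenstein–Jensen) medium; activity read as percent growth inhibition.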

[2] = Antioxidant activity assessed as ascorbic acid equivalent/100g at 200 ug/mL by FRAP assay; format: functional
[3] = test system: Mycobacterium tuberculosis; assay: Antitubercular activity against Mycobacterium tuberculosis H37Rv at > 256 ug/mL; format: functional

Compound | MIC (Bacillus subtilis) | MIC (Clostridium tetani) | MIC (Candida albicans; MTCC 227, 48 h) | MIC (Streptococcus pneumoniae) | MIC (Vibrio cholerae) | MIC (Aspergillus fumigatus; MTCC 3008, 48 h) | MIC (Escherichia coli) | MIC (Salmonella typhi) | inhibition of growth at 250 µg/mL [1] | Activity [2] | growth inhibition (GI) [3] | MIC (Candida albicans) | MIC (Aspergillus fumigatus)
C=CCn1c(=O)c(C2Nc3ccccc3NC3=C2C(=O)CCC3)cc2ccc(Cl)cc21 (centres undefined) | 250 µg/mL (≈ 579 µM) | 250 µg/mL (≈ 579 µM) | > 250 µg/mL | 250 µg/mL (≈ 579 µM) | 250 µg/mL (≈ 579 µM) | > 250 µg/mL | 100 µg/mL (≈ 232 µM) | 250 µg/mL (≈ 579 µM) | < 50% | 490 mmol |  |  | 
C=CCn1c(=O)c(C2Nc3ccccc3NC3=C2C(=O)CCC3)cc2cc(C)ccc21 (centres undefined) | 250 µg/mL (≈ 608 µM) | 100 µg/mL (≈ 243 µM) | > 250 µg/mL | > 250 µg/mL | 500 µg/mL (≈ 1220 µM) | > 250 µg/mL | 250 µg/mL (≈ 608 µM) | 250 µg/mL (≈ 608 µM) | 58% | 499 mmol |  |  | 
Cc1ncc([N+](=O)[O-])n1CCO [METRONIDAZOLE] |  |  |  |  |  |  |  |  |  |  | 99% |  | 
CC1(C)S[C@@H]2[C@H](NC(=O)[C@H](N)c3ccccc3)C(=O)N2[C@H]1C(=O)O [AMPICILLIN] | 250 µg/mL (≈ 715 µM) | 250 µg/mL (≈ 715 µM) |  | 100 µg/mL (≈ 286 µM) | 100 µg/mL (≈ 286 µM) |  | 100 µg/mL (≈ 286 µM) | 100 µg/mL (≈ 286 µM) |  |  |  |  | 
C=CCN1c2ccccc2NC2=C(C(=O)CCC2)C1c1cc2ccccc2n(CC=C)c1=O (centres undefined) | 100 µg/mL (≈ 229 µM) | 200 µg/mL (≈ 457 µM) | > 250 µg/mL | 100 µg/mL (≈ 229 µM) | 100 µg/mL (≈ 229 µM) | 250 µg/mL (≈ 571 µM) | > 250 µg/mL | 250 µg/mL (≈ 571 µM) | 51% | 389 mmol |  |  | 
COC1=CC(=O)C[C@@H](C)[C@]12Oc1c(Cl)c(OC)cc(OC)c1C2=O [GRISEOFULVIN] |  |  | 500 µg/mL (≈ 1420 µM) |  |  | 100 µg/mL (≈ 283 µM) |  |  |  |  |  |  | 
C=CCn1c(=O)c(C2Nc3ccccc3NC3=C2C(=O)CC(C)(C)C3)cc2ccc(C)cc21 (centres undefined) | 250 µg/mL (≈ 569 µM) | 250 µg/mL (≈ 569 µM) | > 250 µg/mL | > 250 µg/mL | > 250 µg/mL | > 250 µg/mL | 250 µg/mL (≈ 569 µM) | 250 µg/mL (≈ 569 µM) | 91% | 270 mmol |  |  | 
C=CCn1c(=O)c(C2Nc3ccccc3NC3=C2C(=O)CC(C)(C)C3)cc2ccccc21 (centres undefined) | > 250 µg/mL | 200 µg/mL (≈ 470 µM) | > 250 µg/mL | > 250 µg/mL | > 250 µg/mL | > 250 µg/mL | 200 µg/mL (≈ 470 µM) | > 250 µg/mL | < 50% | 324 mmol |  |  | 
O=C(O)c1cn(C2CC2)c2cc(N3CCNCC3)c(F)cc2c1=O [CIPROFLOXACIN] |  |  |  | 50 µg/mL (≈ 151 µM) | 25 µg/mL (≈ 75.4 µM) |  | 25 µg/mL (≈ 75.4 µM) | 25 µg/mL (≈ 75.4 µM) |  |  |  |  | 
C=CCn1c(=O)c(C2Nc3ccccc3NC3=C2C(=O)CCC3)cc2ccc(C)cc21 (centres undefined) | 200 µg/mL (≈ 486 µM) | 500 µg/mL (≈ 1220 µM) | > 250 µg/mL | > 250 µg/mL | 100 µg/mL (≈ 243 µM) | 250 µg/mL (≈ 608 µM) | 62.5 µg/mL (≈ 152 µM) | 100 µg/mL (≈ 243 µM) | 75% | 499 mmol |  |  | 
C=CCN1c2ccccc2NC2=C(C(=O)CC(C)(C)C2)C1c1cc2cc(C)ccc2n(CC=C)c1=O (centres undefined) | > 250 µg/mL | 250 µg/mL (≈ 521 µM) | > 250 µg/mL | 250 µg/mL (≈ 521 µM) | > 250 µg/mL | 250 µg/mL (≈ 521 µM) | 100 µg/mL (≈ 208 µM) | 200 µg/mL (≈ 417 µM) | < 50% | 292 mmol |  |  | 
OC(Cn1cncn1)(Cn1cncn1)c1ccc(F)cc1F [FLUCONAZOLE] |  |  |  |  |  |  |  |  |  |  | 99% |  | 
C=CCn1c(=O)c(C2Nc3ccccc3NC3=C2C(=O)CC(C)(C)C3)cc2ccc(Cl)cc21 (centres undefined) | 250 µg/mL (≈ 544 µM) | 250 µg/mL (≈ 544 µM) | > 250 µg/mL | > 250 µg/mL | > 250 µg/mL | > 250 µg/mL | 250 µg/mL (≈ 544 µM) | 100 µg/mL (≈ 217 µM) | 62% | 328 mmol |  |  | 
C=CCn1c(=O)c(C2Nc3ccccc3NC3=C2C(=O)CC(C)(C)C3)cc2cc(C)ccc21 (centres undefined) | 200 µg/mL (≈ 455 µM) | 500 µg/mL (≈ 1140 µM) | > 250 µg/mL | 250 µg/mL (≈ 569 µM) | 250 µg/mL (≈ 569 µM) | 250 µg/mL (≈ 569 µM) | > 250 µg/mL | 250 µg/mL (≈ 569 µM) | 96% | 462 mmol |  |  | 
NYSTATIN |  |  |  |  |  |  |  |  |  |  |  | 100 µg/mL | 100 µg/mL
C=CCN1c2ccccc2NC2=C(C(=O)CCC2)C1c1cc2ccc(C)cc2n(CC=C)c1=O (centres undefined) | 250 µg/mL (≈ 554 µM) | 500 µg/mL (≈ 1110 µM) | 250 µg/mL (≈ 554 µM) | > 250 µg/mL | 100 µg/mL (≈ 221 µM) | > 250 µg/mL | > 250 µg/mL | 200 µg/mL (≈ 443 µM) | 64% | 382 mmol |  |  | 
C=CCN1c2ccccc2NC2=C(C(=O)CC(C)(C)C2)C1c1cc2ccccc2n(CC=C)c1=O (centres undefined) | > 250 µg/mL | 500 µg/mL (≈ 1070 µM) | 250 µg/mL (≈ 537 µM) | > 250 µg/mL | > 250 µg/mL | > 250 µg/mL | 250 µg/mL (≈ 537 µM) | > 250 µg/mL | < 50% | 266 mmol |  |  | 
C=CCN1c2ccccc2NC2=C(C(=O)CC(C)(C)C2)C1c1cc2ccc(Cl)cc2n(CC=C)c1=O (centres undefined) | > 250 µg/mL | 500 µg/mL (≈ 1000 µM) | > 250 µg/mL | > 250 µg/mL | 500 µg/mL (≈ 1000 µM) | > 250 µg/mL | > 250 µg/mL | > 250 µg/mL | < 50% | 401 mmol |  |  | 
C=CCN1c2ccccc2NC2=C(C(=O)CCC2)C1c1cc2cc(C)ccc2n(CC=C)c1=O (centres undefined) | 200 µg/mL (≈ 443 µM) | 250 µg/mL (≈ 554 µM) | > 250 µg/mL | > 250 µg/mL | 250 µg/mL (≈ 554 µM) | 250 µg/mL (≈ 554 µM) | 250 µg/mL (≈ 554 µM) | 250 µg/mL (≈ 554 µM) | < 50% | 499 mmol |  |  | 
C=CCN1c2ccccc2NC2=C(C(=O)CCC2)C1c1cc2ccc(Cl)cc2n(CC=C)c1=O (centres undefined) | 250 µg/mL (≈ 530 µM) | 500 µg/mL (≈ 1060 µM) | > 250 µg/mL | > 250 µg/mL | 250 µg/mL (≈ 530 µM) | > 250 µg/mL | 62.5 µg/mL (≈ 132 µM) | 200 µg/mL (≈ 424 µM) | 76% | 361 mmol |  |  | 
C=CCN1c2ccccc2NC2=C(C(=O)CC(C)(C)C2)C1c1cc2ccc(C)cc2n(CC=C)c1=O (centres undefined) | 250 µg/mL (≈ 521 µM) | 250 µg/mL (≈ 521 µM) | > 250 µg/mL | 250 µg/mL (≈ 521 µM) | > 250 µg/mL | > 250 µg/mL | 200 µg/mL (≈ 417 µM) | 250 µg/mL (≈ 521 µM) | 67% | 358 mmol |  |  | 
C=CCn1c(=O)c(C2Nc3ccccc3NC3=C2C(=O)CCC3)cc2ccccc21 (centres undefined) | 250 µg/mL (≈ 629 µM) | 250 µg/mL (≈ 629 µM) | > 250 µg/mL | 200 µg/mL (≈ 503 µM) | 200 µg/mL (≈ 503 µM) | > 250 µg/mL | 200 µg/mL (≈ 503 µM) | 250 µg/mL (≈ 629 µM) | < 50% | 347 mmol |  |  | 
Clc1ccc(COC(Cn2ccnc2)c2ccc(Cl)cc2Cl)c(Cl)c1 (centres undefined) [MICONAZOLE] |  |  |  |  |  |  |  |  |  |  | 99% |  | 
O=C(N[C@H](CO)[C@H](O)c1ccc([N+](=O)[O-])cc1)C(Cl)Cl [CHLORAMPHENICOL] | 50 µg/mL (≈ 155 µM) | 50 µg/mL (≈ 155 µM) |  | 50 µg/mL (≈ 155 µM) | 50 µg/mL (≈ 155 µM) |  | 50 µg/mL (≈ 155 µM) | 50 µg/mL (≈ 155 µM) |  |  |  |  | 
CCn1cc(C(=O)O)c(=O)c2cc(F)c(N3CCNCC3)cc21 [NORFLOXACIN] | 100 µg/mL (≈ 313 µM) | 50 µg/mL (≈ 157 µM) |  | 10 µg/mL (≈ 31.3 µM) | 10 µg/mL (≈ 31.3 µM) |  | 10 µg/mL (≈ 31.3 µM) | 10 µg/mL (≈ 31.3 µM) |  |  |  |  | 
